B1: tRNA (parent)
chain: GUUCCGUUGGCGUAAUGGUAACGCGUCUCCCUCCUAAGGAGAAGACUGCGGGUUCGAGUCCCGUACGGAACG

Fewer inactive variants are shown than the library holds.

The variants in this series derive from B1. Put plainly: yeast fitness relative to wild type (ratio to wild type); higher = fitter; tRNA-Arg(CCU), competitive growth, 37 C, YPD. The essentials: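 Gene amplicons from the start population and from each of six end populations were read by 100-nucleotide paired-end sequencing. Those end populations came from pooled Saccharomyces cerevisiae strains carrying tRNA-Arg(CCU) gene variants at the native locus, competed in YPD at 37°C for 24 hours. Fitness relative to wild type was worked out from changes in genotype frequencies. Genotypes needed ≥ 100 starting reads, and estimates < 0.5 were set to 0.5.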
With C27U U47C G63A C66U, the yeast fitness was at most 0.5.
Then U28A A36G A57U A69U, with at most 0.5.
The value for U28A G56A C62A was 0.582; that for U28C U32A was 0.754; that for U28C U32C was 0.935.
With U28A C66U G68A, the yeast fitness was at most 0.5.
For U28C G68A, the yeast fitness stood at 0.839.
Turning to U28G A43G G44A, the yeast fitness is at most 0.5.
The value for U28C C33U G41A A69U was at most 0.5; that for U28C G51A was 0.773; that for U28A C34U C61U was 0.554.
The value for U28C U32C C60A was at most 0.5; that for U28A U32C A70G was 0.604; that for C29A A36G A45C G56A was at most 0.5.
Then U28G C62U, with 0.737; and U28C C33A A42C A45U G63C, with at most 0.5; and U28C C33A A42C A45U, with at most 0.5.
Regarding U28C C34A C49G G51C, the yeast fitness is at most 0.5.
Then U28C C55U, with 0.685; and U28C C55A, with 0.564; and U28A A42C C49G C62U, with 0.585.
The value for U28G G48A G67C A69G was at most 0.5; that for U28C C33U A37G G41A G52C was at most 0.5; that for U28G C33G A45C was 0.607.
Then U28C A40G A70C, with 0.576.
As to U28A C33G, the yeast fitness was 0.618.
On to U28A C29G G51A G56A A69C, for which the yeast fitness was at most 0.5.
As for U28C C30G C49G, the yeast fitness is at most 0.5.
The value for U28A U35C A37C was 0.647.
With U28A C29G C31U U54C, the yeast fitness is at most 0.5.
The value for U28A G58C G68C was at most 0.5.
Then U28G G50C, with 0.637; and U28A A43C A57C, with 0.608; and U28G C34A, with 0.568.
Then U28C G41A A57U C66G, with at most 0.5.
In the case of U28A A36G G52C, the yeast fitness was at most 0.5.
Consider U28C U64A, for which the yeast fitness is 0.622.
Then C27U U59A C66U, with at most 0.5.
The value for U28C C62U was 1.02; that for U28C C62G was 0.724; that for U28C G51A U59A A65C was at most 0.5.
The value for U28C C33A C49U C55G was at most 0.5; that for U28A C34U A45U C62A was at most 0.5.
Take C27U U47G C55G G58C: the yeast fitness was 0.67.
Then U28A A36U G48C, with at most 0.5.
Take U28A A36C A45G: the yeast fitness was at most 0.5.
The value for U28A A40U C49U C60A G63A was at most 0.5; that for U28A C33G A43C G63A was 0.524.
Then U28A G48A C60G, with at most 0.5; and U28G G48A C49G G50U, with 0.611.
Then C27U U59A A65U, with at most 0.5; and C29A A37G G58A, with at most 0.5; and U28C A70G, with 0.92.
Consider U28G U35G A45U, for which the yeast fitness was at most 0.5.
Turning to U28G A40U G56A, the yeast fitness came out at 1.02.
The value for U28A U32G A69U was at most 0.5; that for U28C C33U C49G was at most 0.5; that for U28G C34G G44C U64G was at most 0.5.
Then U28C A57U, with 0.823; and U28A C33G A43C C61U A69U, with at most 0.5.
Then U28A A43U U53A, with at most 0.5.
On to U28A C34G C49G, for which the yeast fitness was at most 0.5.
The value for U28G C46U C60A was at most 0.5; that for U28A A45G C66U was 0.538.
Then U28G U47C, with 0.824; and U28A C61G C62G, with 0.533.
For the variant U28C A65C, the yeast fitness turned out to be 0.85.
The value for U28G U32C C49G G52C was at most 0.5; that for U28G C30G C49U U64C was at most 0.5; that for U28A G48A C61A was at most 0.5.
Regarding U28C C34G A40G A43G C46G G52A C55U C66U, the yeast fitness worked out at 0.547.
Then U28C C61G G68C, with at most 0.5; and U28C C61G G67A, with at most 0.5.
Then U28C C55A C61U G68A A70G, with at most 0.5; and U28G C34U G38A, with at most 0.5; and U28C C29U, with 0.806.
Then U28C U47C U59A C66A, with at most 0.5; and C27U U64C C66A, with at most 0.5.
In the case of U28C G38A A40C A45G G48A U59A C62U, the yeast fitness was determined as 0.542.
U28G G38A A57C: the yeast fitness is at most 0.5.
For U28A A43C G48A A70C, the yeast fitness was determined as 0.577.
The value for U28C U32C C34U A45U A70U was 0.584.
The value for U28G G41C was 0.551.
The value for U28C C29A C31G C55A G58A was at most 0.5; that for U28C G44C was 0.935.
Regarding U28A G58C, the yeast fitness amounted to 0.798.
Then U28A G58A, with 0.913; and U28G C31U A70U, with 0.543.
The value for U28A G48A G58C C66G was at most 0.5.
The value for U28A C29A C46U C55G was at most 0.5; that for U28C C29U A45C was 0.545; that for U28G C31G A57C C66U was at most 0.5.
On to U28C C29G C49U, for which the yeast fitness was at most 0.5.
The value for U28G G52A was 0.681; that for U28A C30G was 0.51.
On to U28A C30A, for which the yeast fitness turned out to be 0.759.
The value for U28A C34U U47C C60U was at most 0.5.
For U28G A37C C55U A65U, the yeast fitness is at most 0.5.
Then U28A C33G A36U A40G U54C, with 0.528.
Then U28C C34G A40G A43G C46G C55U C66U, with at most 0.5; and U28C C33G G38A A57G, with at most 0.5.
Then U28G U32A G38C, with 0.653.
Regarding U28A A40G G51C U54A G58C C66U, the yeast fitness was at most 0.5.
Then U28C C46A C62A U64A, with at most 0.5; and U28A C49U U54G, with at most 0.5; and U28C G56A, with 0.933.
The value for U28G A36G C66U was 0.582.
Then U28A A36G, with 0.73; and U28A A36U, with 0.564.
As to U28G G51A C62G, the yeast fitness is at most 0.5.
Then U28C A37C A70C, with at most 0.5; and U28A C31G A42U C49G G67U, with at most 0.5; and U28G C55U G67C, with at most 0.5.
With U28G A37C C55U, the yeast fitness is at most 0.5.
Turning to U28C C34G G38C A45C, the yeast fitness was at most 0.5.
For the variant U28G G51C U64A C66U A69C, the yeast fitness is 0.583.
With U28A C31G U35C U47C C60U C61U, the yeast fitness was at most 0.5.
Then U28A C31A C33U A37C G50A A65U, with at most 0.5.
As to U28G G39C C55G, the yeast fitness is at most 0.5.
Then U28A G39A C46A A57C, with at most 0.5; and U28G C30A, with 0.645.
The value for U28A A45C C46G G67A was 0.532; that for U28G C34G G44C C61G was 0.558.
Then U28G C55G, with at most 0.5; and U28G A36C G38C C49U, with at most 0.5; and U28A G41A, with 0.697.
U28C G51A C55U C66G: the yeast fitness worked out at 0.553.
For U28C U47C, the yeast fitness came to 0.915.
Then U28G G38A A40G G56A C62U, with at most 0.5.
The value for U28C C55U A70U was 0.61; that for U28G C31U C66U was at most 0.5; that for U28G C61G was 0.634.
Regarding U28G C61U, the yeast fitness amounted to 0.808.
For U28G C66U, the yeast fitness worked out at 0.778.
The value for U28C C30U C49U was at most 0.5; that for U28G A57C A65C was at most 0.5.
Then U28C G39U C49A C55U, with at most 0.5; and U28C A40G, with 0.807; and C29A A36C, with 0.634.
The value for U28C A37C A40U A65U was at most 0.5; that for U28C C33U G41A G52C was at most 0.5.
Turning to U28A U35C, the yeast fitness came to 0.753.
The value for U28A A40G A43U A65U C66U was at most 0.5; that for U28G C30G U53A C61U was at most 0.5; that for U28G was 0.957.
U28A: the yeast fitness came to 0.892.
On to U28C, for which the yeast fitness amounted to 0.981.
As to U28G C33G G68C, the yeast fitness is at most 0.5.
The value for U28G C31U C49G was at most 0.5.
Consider U28A G44A G50A A57G G68C, for which the yeast fitness was at most 0.5.
The value for U28C G63U was 0.521; that for U28C G63C was 0.611; that for U28C G63A was 0.939.
Then U28C G58A, with 0.937; and U28A C31U A65U, with 0.546; and U28C C61U, with 0.874.
As to U28C C61A, the yeast fitness amounted to 0.765.
The value for U28C G41C C62A was at most 0.5; that for U28G A37G was 0.586; that for U28C U47C G58A was 1.07.
Then U28A G38C G41A C46A, with at most 0.5; and U28C C55U A57C, with at most 0.5; and U28G C31U A69U, with 0.524.
Take U28A A40C: the yeast fitness is 0.961.
The value for U28A C31U U32A C55U was at most 0.5; that for U28A C29G C33U C34G A42U U59C was at most 0.5; that for U28G U64G was 0.628.

Values taken from the RNAGym collection of RNA variant scans (doi:10.1126/science.aae0568).
